Compound activity (PubChem BioAssay)
A selection: hits, their analogues and other compounds. The true share with any hit is near 2.3%.
A1 inh: inhibitors of the anti-apoptotic protein A1, read as caspase activation; MEF A1-2A-BIM cells, Caspase-Glo 3/7 luminescence, 3 h; percent of clofoctol response, vehicle zero; caspase activation, % (concentration not given with the values); hit rate 0.066% among 330,000;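 active means over half of replicate activation scores above 10%, or exactly half above 10 with the replicate mean above 10; inconclusive means replicate mean below 10 yet half the replicates above 10; inactive means over half of replicates below 10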
T cruzi repl: T. cruzi replication inhibition; hit rate 1.4% among 300,000; inhibition, % (test concentration not listed); T. cruzi beta-gal in NIH3T3, luminescence, 90 h; AID 1885;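 active means mean inhibition across valid replicates above about 55%, limit read from the data; inconclusive means mean below that limit but half or more replicates reach it; inactive means mean below it, under half of replicates reach it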;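 further: signal also drops with host cell toxicity which is not excluded here; 0% = plate median of DMSO wells and 100% = zero luminescence signal; higher percent means less beta-gal luminescence so fewer parasites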
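System: mouse NIH/3T3 fibroblasts infected with β-gal-expressing T. cruzi Tulahuen C4 / Input: NIH/3T3 cells, 5,000 per well / Buffer or medium: Low-serum DMEM with 2% FBS / Probe or stimulus: 5000 reporter trypomastigotes per well / Schedule: ≥90 h infection period, 3 h prior cell attachment / Measured by: GalScreen luminescence, 60 min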
KLF5 inh: suppresses KLF5 promoter-driven expression; DLD-1 KLF5 promoter-luciferase reporter, luminescence; inhibition, % at 5 µM; hit rate 0.23% among 290,000;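 active means inhibition above a per-plate limit of that plate's mean compound inhibition plus 3 SD, cut at about 60% in these data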;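 further: 0% = DMSO wells and 100% = LY294002 at 200 µM; higher means less KLF5 promoter-driven luciferase light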
Beta apoptosis: beta cell apoptosis inhibition; INS-1E cytokine-induced death, ATP luminescence, 48 h; percent of positive-control rescue, neutral wells zero; protection from apoptosis, % (test concentration not listed); hit rate 0.8% among 300,000;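 active means Every replicate reaches about 75%, or at least half do and their mean reaches it too, limit read from the data; inconclusive means At least half of replicates reach the limit but their mean does not; inactive means Under half of replicates reach the limit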;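 further: 0% = cytokine-treated negative control wells and 100% = positive control rescue; higher means more ATP so stronger rescue from cytokine killing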
HIF act: HIF pathway transcriptional activation. U2OS HRE-luciferase reporter, luminescence; normalized: DMSO 0%, desferrioxamine 100%. hit rate 0.32% among 300,000. activation, % at 7.5 µM (by protocol);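 active means mean activation of at least 10% of the iron chelator positive control signal, with at least half of replicates also reaching 10%; inconclusive means mean and replicate majority disagree about reaching 10%; inactive means mean and most replicates under 10%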
An asterisk follows results filed as active; ? = inconclusive; nt = no result given.

SMILES	A1 inh	T cruzi repl	KLF5 inh	Beta apoptosis	HIF act
O=C(Nc1ccc(NC(=O)c2cccc([N+](=O)[O-])c2)cc1)c1cccc([N+](=O)[O-])c1	-1	19	-24	2	0
Cc1ccnc(NC(=O)Cc2ccc([N+](=O)[O-])cc2)c1	0	13	-6	-4	4
Cc1ccc(NNC(=O)c2ccno2)cc1Cl	0	28	2	99*	-1
O=C(N/N=C/c1cc(Cl)cc([N+](=O)[O-])c1O)c1ccc2c(c1)OCO2	0	57*	35	22	2
Cc1ccc(/C=C2/NC(=O)N(Cc3ccccc3)C2=O)s1	0	-4	-33	-2	0
Cc1ccccc1C1=NC(C(F)(F)F)(C(F)(F)F)c2c(n(C)c(=O)n(C)c2=O)N1	0	-4	-3	1	0
CN(C)CCCN(C(=O)CCc1ccccc1)c1nc2c(F)cccc2s1	1	58*	-5	-1	0
O=C(Nc1nc2ccccc2[nH]1)c1ccc(OC(F)F)cc1	-8	14	26	22	-2
N#CC1=C(N)Oc2c(ccc3cccnc23)C1c1cccnc1 (centres undefined)	-1	11	-22	99*	0
O=C(Nc1nc(-c2ccccn2)cs1)c1ccc(F)c(S(=O)(=O)N2CCOCC2)c1	-1	nt	nt	89*	nt
Cc1csc(SCC(=O)NC2CCC(C)CC2)n1 (centres undefined)	0	-4	nt	-3	-12
Cc1cc(=O)n2[nH]c(-c3ccc(C(C)(C)C)cc3)cc2n1	-1	63*	-22	3	1
COc1ccc(C(NC(=O)c2cccnc2)c2cc(Cl)c3cccnc3c2O)cc1OC (centres undefined)	0	?	1	91*	12*
Cc1cc(C)c(S(=O)(=O)c2cc(F)ccc2C)c(Cl)n1	2	65*	-17	-7	0
CC(C)Oc1ccc(C(=O)NC2CCN(Cc3ccccc3)CC2)cc1	1	33	-14	4	2
O=C(C1CCC(CNS(=O)(=O)c2ccccc2)CC1)N1CCCCC1 (centres undefined)	1	-14	-6	-13	-10
Cc1ccc(Nc2nc(N)nc(CCl)n2)cc1	1	3	-31	-4	4
O=C(Oc1ccc(NC2=C(Cl)C(=O)c3ccccc3C2=O)cc1)c1ccc([N+](=O)[O-])cc1	nt	63*	-50	nt	0
COc1ccc(C(=O)NCc2nnc(SCC(=O)N3CCCC3)o2)cc1	0	1	12	-3	0
CC(C)(C)NC(=O)CSc1nc2cc(S(=O)(=O)N3CCCCC3)ccc2o1	1	nt	nt	-1	nt
CC(C)C[C@@H](CO)N(Cc1ccccc1)S(=O)(=O)N(Cc1ccccc1)[C@H](CO)CC(C)C	2	nt	nt	31	nt
O=C(/C(N=Nc1cccc([N+](=O)[O-])c1)=C(/O)c1ccc(Br)cc1)C(F)(F)F	0	24	3	105*	2
CCN(c1ccccc1)S(=O)(=O)c1ccc(OC)c(NC(=O)Cc2ccc(F)cc2)c1	-1	nt	nt	-3	nt
CCC(CO)[n+]1c(C)cc(/C=C2\Sc3ccccc3N2Cc2ccccc2)cc1C (centres undefined)	0	nt	-28	105*	nt
Cc1ccc(NC2=C/C(=N/S(=O)(=O)c3cccs3)c3ccccc3C2=O)cc1	-1	46	-57	103*	-5
SMILES	A1 inh	T cruzi repl	KLF5 inh	Beta apoptosis	HIF act
COc1ccc(CNC(=O)C(=O)NCC2OCCN2S(=O)(=O)c2ccc(OC)c(OC)c2)cc1 (centres undefined)	1	10	-8	-3	0
CN(C)C1=NC[C@H](Cc2ccccc2)N1CCCC1CCCCC1	-1	nt	nt	87*	nt
O=[N+]([O-])c1cccc2c(S(=O)(=O)N3CCOCC3)cccc12	0	3	-28	-1	-23
O=C(CSc1nc2[nH]ncc2c(=O)[nH]1)Nc1ccc(Cl)cc1	1	2	nt	nt	-1
C/C(=N\NC(=O)c1cc([N+](=O)[O-])cc([N+](=O)[O-])c1)c1ccco1	0	57*	-4	-9	0
Cc1c(C)n(Cc2ccccc2)c2ccc(C(=O)OCCCN(C)C)cc12	1	61*	-12	13	0
O=C1/C(=C/c2ccncc2)SC(=S)N1Nc1ccccc1	0	0	-6	32	0
COc1cc2cc(CCO)oc(=O)c2cc1OC	2	nt	nt	-11	nt
CC(C)(C)C1CCC2(CC1)C(C#N)=C(SCC(=O)NC1CCCCC1)NC(=O)C2C#N (centres undefined)	-1	-5	-8	107*	1
Cc1cccc2c1Sc1ccc(Cl)cc1CC2N1CCNCC1 (centres undefined)	1	63*	nt	nt	1
Cc1cccc2sc(NNC(=O)c3ccc(S(=O)(=O)N4CCCC(C)C4)cc3)nc12 (centres undefined)	0	34	19	102*	0
C=CCOc1ccccc1CN1CCCC(CCC(=O)N(C)CCc2ccccn2)C1 (centres undefined)	0	56*	-7	nt	0
Cn1cc(S(=O)(=O)N2CCc3ccccc32)cc1C(=O)NC(C)(C)C	0	1	-6	41	0
O=C(CCl)N(C/C=C/c1ccccc1)c1ccc2c(c1)OCCO2	2	93*	-25	-18	3
COc1ccc(-c2csc3ncnc(N4CCN(S(=O)(=O)c5cccc(C(F)(F)F)c5)CC4)c23)cc1	0	52	nt	nt	0
CC(C)COC(=O)c1ccc2c(c1O)C(=O)c1ccccc1C2=O	-6	-17	-37	85*	1
Cc1nn(Cc2ccc(Cl)cc2)c(C)c1NC(=O)CSc1nc2c(c(C(F)(F)F)n1)CCc1ccccc1-2	0	60*	-22	35	0
Cc1ccc(NC(=O)c2ccc(N/N=C/c3cccc(O)c3)c([N+](=O)[O-])c2)cc1	36*	27	-28	63	-2
COc1ccc(NC(=O)c2cc([N+](=O)[O-])ccc2O)cc1	-8	-22	84*	57	-6
O=C(NCc1ccc(/C=N\NC(=O)C(=O)Nc2ccccc2Br)o1)C(=O)Nc1ccccc1	11*	-7	-7	16	-3
O=C(Nc1cccc([N+](=O)[O-])c1)Nc1ccc2c(c1)CCC2	3	57*	-109	36	5
O=C(c1cc(Br)c(Br)s1)N1CCc2ccccc2C1	-4	nt	nt	-2	nt
CCn1nc(C)cc1-c1nnc(SCC(=O)Nc2ccccc2)n1CCCOC	0	7	-9	-5	0
